Measurements collected from several papers.
Compare with care: the assays were run in different laboratories.
Target: Mitogen-activated protein kinase kinase kinase 9 (MAP3K9, Homo sapiens, UniProt P80192)
Observed: enzyme activity
Mode: inhibitor

| SMILES | test | setting | remaining activity [%] |
| --- | --- | --- | --- |
| Cc1ccc(C(=O)Nc2ccc(CN3CCN(C)CC3)c(C(F)(F)F)c2)cc1C#Cc1cnc2cccnn12 |  | 23.5 nM | 96 |
| COc1cc(Nc2cnc(C#N)c(O[C@H](C)CN(C)C)n2)ncc1-c1cnn(C)c1 | radiometric | 10 µM | 48 |
| O=C(Nc1cnn(-c2csc(C(=O)NC3COC3)c2)c1)Nc1c(F)cccc1Cl |  | 5 µM | 88.5 |
| O=C(NCCCNc1ccnc(Nc2cccc(NC(=O)N3CCCC3)c2)n1)C1CCC1 | radiometric | 1 µM | 79 |
| CCN(CC)c1ccc(C2=NNC(=O)CC2C)cc1[N+](=O)[O-] (stereo not shown) |  | 10 µM | 100 |
| CN1CCc2cc(Nc3ncc(C4CC4)c(NCCCNC(=O)C4CCC4)n3)ccc2C1 | radiometric | 1 µM | 14 |
| CC(C)(O)[C@H]1CC[C@H](Nc2ccc3ncc(-c4cccc(C(F)(F)F)c4)n3n2)CC1 |  | 1 µM | 77 |
| NS(=O)(=O)c1ccc(CNc2ccnc(Nc3cccc(CN4CCOCC4)c3)n2)cc1 | radiometric | 1 µM | 81 |
| FC(F)c1nc2ccccc2n1-c1nc(N2CCOCC2)nc(N2CCOCC2)n1 |  | 10 µM | 86 |
| CC(C)(C)c1nc(-c2cccc(NS(=O)(=O)c3c(F)cccc3F)c2F)c(-c2ccnc(N)n2)s1 | radiometric | 1 µM | 70 |
| Cc1sc(C(=O)NC2COC2)cc1-n1cc(NC(=O)Nc2c(F)cccc2Cl)cn1 |  | 10 µM | 87.5 |
| Oc1cccc(-c2nc(N3CCOCC3)c3oc4ncccc4c3n2)c1 |  | 10 µM | 65 |
| Cc1nn(CC(F)(F)F)cc1Nc1ncc(Br)c(NCCc2cnc[nH]2)n1 | radiometric | 1 µM | 30 |
| COc1cc(Cl)c(C(=O)N[C@@H](CN[C@H]2CC[C@@H](N)CC2)Cc2ccc(C#N)cc2)cc1-c1ccc(CN[C@H](C)c2ccc(C)cc2)o1 |  | 1 µM | 97 |
| Cc1cnc(NC2CCOCC2)nc1-n1cnc(C(=O)NC(CN)c2cc(F)cc(Cl)c2)c1 (stereo not shown) | radiometric | 1 µM | 94 |
| Cc1nn(CC(F)(F)F)cc1Nc1ncc(C2CC2)c(NCc2ccc(S(N)(=O)=O)cc2)n1 | radiometric | 1 µM | 90 |
| CC(C)(C)c1nc2c(s1)c1nc(N)ncc1c1ccc(NS(=O)(=O)c3c(F)cccc3F)c(F)c12 | radiometric | 1 µM | 66 |
| CCCOc1ccc(OC)c(F)c1C(=O)c1ccc(C(=O)N[C@@H]2CNC[C@H]2NC(=O)c2ccc3[nH]ncc3c2)cc1 |  | 10 µM | 32 |
| Cc1nn(CC(F)(F)F)cc1Nc1nccc(NCc2ccc(S(N)(=O)=O)cc2)n1 | radiometric | 1 µM | 97 |
